System: CaM (Calmodulin-agarose)
Assay: CaM-agarose pulldown of TRPA1 constructs
Type: binding
Settings: for CaM binding at basal Ca2+ concentration: n=3 independent experiments
Outline: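 HEK293T cells were transfected with tagged TRPA1 constructs and lysed after 16-24 h in Tris pH 8.0 buffer containing 5 mM DDM and 500 µM EGTA. Free Ca²⁺ was set with CaCl₂, calculated from EGTA constants. 100 µg lysate was incubated with CaM-agarose for 1 h at 4 °C, washed, then eluted with 5 mM EGTA. Detection was by anti-FLAG or anti-MBP immunoblot, with tubulin input control. Enrichment is relative to the maximum within each replicate.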

B1: Quad: hTRPA1 W1103A/V1106A/L1107A/V1110A (protein)
chain: MKRSLRKMWRPGEKKEPQGVVYEDVPDDTEDFKESLKVVFEGSAYGLQNFNKQKKLKRCDDMDTFFLHYAAAEGQIELMEKITRDSSLEVLHEMDDYGNTPLHCAVEKNQIESVKFLLSRGANPNLRNFNMMAPLHIAVQGMNNEVMKVLLEHRTIDVNLEGENGNTAVIIACTTNNSEALQILLKKGAKPCKSNKWGCFPIHQAAFSGSKECMEIILRFGEEHGYSRQLHINFMNNGKATPLHLAVQNGDLEMIKMCLDNGAQIDPVEKGRCTAIHFAATQGATEIVKLMISSYSGSVDIVNTTDGCHETMLHRASLFDHHELADYLISVGADINKIDSEGRSPLILATASASWNIVNLLLSKGAQVDIKDNFGRNFLHLTVQQPYGLKNLRPEFMQMQQIKELVMDEDNDGCTPLHYACRQGGPGSVNNLLGFNVSIHSKSKDKKSPLHFAASYGRINTCQRLLQDISDTRLLNEGDLHGMTPLHLAAKNGHDKVVQLLLKKGALFLSDHNGWTALHHASMGGYTQTMKVILDTNLKCTDRLDEDGNTALHFAAREGHAKAVALLLSHNADIVLNKQQASFLHLALHNKRKEVVLTIIRSKRWDECLKIFSHNSPGNKCPITEMIEYLPECMKVLLDFCMLHSTEDKSCRDYYIEYNFKYLQCPLEFTKKTPTQDVIYEPLTALNAMVQNNRIELLNHPVCKEYLLMKWLAYGFRAHMMNLGSYCLGLIPMTILVVNIKPGMAFNSTGIINETSDHSEILDTTNSYLIKTCMILVFLSSIFGYCKEAGQIFQQKRNYFMDISNVLEWIIYTTGIIFVLPLFVEIPAHLQWQCGAIAVYFYWMNFLLYLQRFENCGIFIVMLEVILKTLLRSTVVFIFLLLAFGLSFYILLNLQDPFSSPLLSIIQTFSMMLGDINYRESFLEPYLRNELAHPVLSFAQLVSFTIFVPIVLMNLLIGLAVGDIAEVQKHASLKRIAMQVELHTSLEKKLPLWFLRKVDQKSTIVYPNKPRSGGMLFHIFCFLFCTGEIRQEIPNADKSLEMEILKQKYRLKDLTFLLEKQHELIKLIIQKMEIISETEDDDSHCSFQDRFKKEQMEQRNSRANTAARAAKAKTHHLEP
CaM binding at basal Ca2+ concentration: similarly ablated CaM binding

B2: RK/AA (protein)
chain: MKRSLRKMWRPGEKKEPQGVVYEDVPDDTEDFKESLKVVFEGSAYGLQNFNKQKKLKRCDDMDTFFLHYAAAEGQIELMEKITRDSSLEVLHEMDDYGNTPLHCAVEKNQIESVKFLLSRGANPNLRNFNMMAPLHIAVQGMNNEVMKVLLEHRTIDVNLEGENGNTAVIIACTTNNSEALQILLKKGAKPCKSNKWGCFPIHQAAFSGSKECMEIILRFGEEHGYSRQLHINFMNNGKATPLHLAVQNGDLEMIKMCLDNGAQIDPVEKGRCTAIHFAATQGATEIVKLMISSYSGSVDIVNTTDGCHETMLHRASLFDHHELADYLISVGADINKIDSEGRSPLILATASASWNIVNLLLSKGAQVDIKDNFGRNFLHLTVQQPYGLKNLRPEFMQMQQIKELVMDEDNDGCTPLHYACRQGGPGSVNNLLGFNVSIHSKSKDKKSPLHFAASYGRINTCQRLLQDISDTRLLNEGDLHGMTPLHLAAKNGHDKVVQLLLKKGALFLSDHNGWTALHHASMGGYTQTMKVILDTNLKCTDRLDEDGNTALHFAAREGHAKAVALLLSHNADIVLNKQQASFLHLALHNKRKEVVLTIIRSKRWDECLKIFSHNSPGNKCPITEMIEYLPECMKVLLDFCMLHSTEDKSCRDYYIEYNFKYLQCPLEFTKKTPTQDVIYEPLTALNAMVQNNRIELLNHPVCKEYLLMKWLAYGFRAHMMNLGSYCLGLIPMTILVVNIKPGMAFNSTGIINETSDHSEILDTTNSYLIKTCMILVFLSSIFGYCKEAGQIFQQKRNYFMDISNVLEWIIYTTGIIFVLPLFVEIPAHLQWQCGAIAVYFYWMNFLLYLQRFENCGIFIVMLEVILKTLLRSTVVFIFLLLAFGLSFYILLNLQDPFSSPLLSIIQTFSMMLGDINYRESFLEPYLRNELAHPVLSFAQLVSFTIFVPIVLMNLLIGLAVGDIAEVQKHASLKRIAMQVELHTSLEKKLPLWFLRKVDQKSTIVYPNKPRSGGMLFHIFCFLFCTGEIRQEIPNADKSLEMEILKQKYRLKDLTFLLEKQHELIKLIIQKMEIISETEDDDSHCSFQDRFKKEQMEQRNSAWNTVLRAVAAKTHHLEP
CaM binding at basal Ca2+ concentration: similarly ablated CaM binding

B3: WT C. elegans TRPA1: WT C. elegans TRPA1, MBP-tagged (protein)
chain: MSKKSLGLDVRLELEGLISNDDTIRSEKDGRQASIFRVAELDARTEADNLRSIIHQSAREGNVNALQEALLKAPLAVNAQDGDFMTPLHYAARYGNYDAVKLLLSKNALPNTKNREGDTPLHIASKYIYGYSDICSIIDEDQADSARKYNTATKKIINALVSENAEIDPVNKYQLTPLHYAAMKSNFSALHALIKLKADVDAEDDNKMTPLLLACVHGSQEIIQELIKANSNVTKRDQRLNTVFHIVALRGEPEYLEMMMDHDPVEAIKALNLFNNEKKTPLRMAVEGNHPETLKKILQMEKKNSCKWMDREKELIHFAAEKGFLEVLKALVEAGGNKNELNEVKAVPLHVAAQMNQLEVVSYLIEEEKDNIDVVDEQGLTPLMMAVTHDSKKCVEYLIAKKANLTITDKDERTPVFIGAKFNALSSVEYILDHLRKKNKETERSALKSPTRNTLRIVSEDVRRTMVNMVDRDQNTPMHIVASNGYLEMMQLLQKHGASITQVNEDEETALHRAAIGGQTGAVRQLLEWDIRLLLMKDEMGNSALHLAARSGHDATTKVLLDNGADKEAKNSYQKTPLQVAVDSGKLETCQRLVAKGAQIESSSDTKTVLHTAAFYGNESIVRYFIAEGVTIDRRDEEGKTAFDIACENDHKDVARAFLETDQWKNLMIPCDVIPLDKHRNPVNMKRRTPFRTLLTKFPELASFVMDNCIEKSKEETDSTQSVAYNFEFLDDTYMMRCVSDDGTGEQLIGCKSAYDEDFKLEKDAQSYASNYDRVYKYHPLKLMADAEKLHLLNHPLSKALLKYKWNRLGRPMYYFALFMYLVFIVSLTQYVRHTKAPYNVWNEESYYDSEYFDENETCPQINTTKPDVVWKIIIQTLAVCQILVECFQLFQRKFAYLVNWENWIDCFIYSTALITVYDFSECSATSGVRQNWQWILAALCIFFGWINLLFMIRKMPRFGIFVVMFVDIVKTFFRFFPVFVLFIIAFSSSFYVILQNRPEFSTIFMSPLKTTVMMIGEFEFTGIFHGDETTHAEKMFGPAHTAVACALFFFFCIIMTILLMNLLVGLAVDDIKGVQEKAELKRLAMQVDLVLQIEASLHFFIQRTKKYATCRYATFPYGKLHKTGFAGWWSNFRRRFGLSVSTDPEIDEMYEREAEFTSEMTQKLQNQAAKLKNIQENIDVMYEKQVRLEAIIAKLATGLNINIELEEKDN
CaM binding of TRPA1 species orthologues (MBP-tagged constructs, absence or presence of Ca2+, four independent experiments): failed to bind CaM

Reference: paper PMC11661184 (bioRxiv, 2024)
